# Data taken from ChEMBL document CHEMBL4513216, “Probing the Open Global Health Chemical Diversity Library for Multistage-Active Starting Points for Next-Generation Antimalarials” (ACS Infect Dis, 2020).
# Assay: Toxicity liver stage against HepG2, at 10uM
# Format: cell-based
# Set-up: test concentration 10 uM, cell line HepG2-A16-CD81EGFP
# Details: human, HepG2-A16-CD81EGFP cells; read-out: INHIBITION
# Procedure, shortened: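 Uninfected HepG2-A16-CD81EGFP cells, 3 × 10^3 per well, 1536-well, plated on prespotted compound at 10 μM final, parasite-free screening media added to match infected plates; puromycin 10 μM positive, DMSO 0.5% negative; run in parallel with 48 h PbLuc assay at 37 °C, 5% CO2; viability by CellTiter-Glo luminescence, normalized to controls.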
row,SMILES,cytotoxicity at 10 µM [%]
1,NC(=O)Cn1cnc2nc3n(c2c1=O)CCC3,2.96
2,Cn1ccnc1CN1C[C@H]2CN(S(=O)(=O)c3ccccc3)CCN2C1=O,8.36
3,CC(C)(C)c1c[nH]c([C@@H]2COCCN2C2CCCCC2)n1,-1.6
4,NC(=O)CC1c2cccnc2C(=O)N1Cc1ccccc1 (stereo not given),-5.8
5,Cc1nn(C)cc1C1CC(=O)Nc2c1cnn2C(C)(C)C (stereo not given),-5.45
6,CC1CCN(c2ccc(=O)n(CC(=O)N(C)Cc3ccccc3)n2)CC1,4.84
7,O=C(c1ccno1)N1CC(c2nc(-c3ccco3)no2)C1,-11.3
8,Cn1nnn(-c2ccc(NS(=O)(=O)c3ccc(Br)cc3)cc2)c1=O,-2.77
9,O=C(NCCn1cnc(C2CCCC2)cc1=O)NCc1cccs1,-7.05
10,CNC(=O)CN1C(=O)CCC12CCCN(Cc1ccccn1)C2 (stereo not given),4.5
11,O=C1N(Cc2cccc(F)c2)CCC12CCCNC2 (stereo not given),-5.19
12,CCN1C(=O)CCCC12CCCN(C(=O)c1sccc1C)C2 (stereo not given),3.73
13,CCN1C(=O)CCCC12CCCN(C(=O)c1cc(C)oc1C)C2 (stereo not given),4.09
14,c1cnc(N2CC3(CCN(C4CCOC4)CC3)c3ccccc32)nc1 (stereo not given),-4.2
15,CCC(=O)N1CC[C@H]2C(=O)N(Cc3ccc(OC)cc3)CCO[C@H]2C1,-114
16,Cc1cccc(CN2CC3C[C@]3(NC(=O)c3ccoc3)C2)n1 (stereo not given in full),-147
17,Cn1cncc1CN1CCC2(CC1)CCN2c1ncccn1,9.61
18,COc1cccc(CC(=O)N2CCc3nc(C(N)=O)sc3CC2)c1,9.94
19,Fc1cnc(N2CCOCC3(CCCNC3)C2)nc1 (stereo not given),-5.36
20,Cc1ccccc1C(=O)N1CCCn2nnc(Cn3cccn3)c2C1,9.94
21,Cc1ccc(CN2CC3(CCN(C(=O)Cc4ccc(Cl)cc4)C3)C2)o1,6.11
22,O=c1ccc(-c2cccs2)nn1CN1CCOC(c2ccccc2)C1 (stereo not given),7.57

row,SMILES,cytotoxicity at 10 µM [%]
1,COc1cccc(-n2nc(C(C)=O)c(C(C)=O)c2C)c1,9.51
2,CCNC(=O)c1ccc2c(c1)nc1n2CCN(C(C)C)C1,9.35
3,CC(=O)c1c(C)nn(S(=O)(=O)c2ccc(Cl)cc2)c1C,-6.74
4,COCCO[C@@H]1C[C@H]2CN(C(=O)c3ccc(C)nc3)CCN2C1,-2.2
5,COCCN1CCC2(CCCN(C(=O)c3cnoc3C)C2)C1=O (stereo not given),-23.8
6,CS(=O)(=O)N1CCN(C(=O)c2cc(-c3ccco3)cs2)CC1,4.73
7,O=C(NC1CC1)c1cc(Sc2ncccn2)ccn1,0.493
8,CC(C)C(=O)N1CCC(C)(c2cc[nH]n2)CC1,1.96
9,COCCn1cnnc1C1CCCN(C(C)C)C1 (stereo not given),-27.6
10,Cc1noc(C)c1-c1nc(N(C)C)ncc1-c1cnccn1,-22.8
11,Cc1nn(C)c(C)c1NC(=O)CNC(c1ccccc1)C1CCC1 (stereo not given),1.44
12,OCCOc1cc(F)ccc1NCc1ccc(F)c(F)c1,-6.38
13,Cc1nnc(NCc2ccc(F)cc2)o1,0.217
14,CCOC(=O)C1(O)CCN(C(=O)Nc2cccc(F)c2)CC1,-144
15,CN(CC(=O)NCCC#N)C(c1ccccc1)c1ccccc1,6.51
16,CCC(CC)C(=O)NS(=O)(=O)CCc1ccccc1,1.76
17,C[C@@H]1CN(Cc2ccccc2F)CC(C(N)=O)O1 (stereo not given in full),1.95
18,Cc1cc(CSc2ccccn2)on1,8.4
19,CCOCC(=O)NC(C)Cc1ccccc1Br (stereo not given),-11
20,CCc1ocnc1C(=O)N1CCOCC1CC(=O)c1ccccc1 (stereo not given),5.92
21,O=C(CN1CCS(=O)(=O)CC1)NC1CCCc2ccccc21 (stereo not given),-0.82
22,O=C(NCc1nncn1C1CC1)Nc1ccc(OC2CCC2)c(F)c1,-3.2

row,SMILES,cytotoxicity at 10 µM [%]
1,Cc1nc(CN2CCN(C(=O)c3scnc3C)CC2)cs1,0.524
2,CNS(=O)(=O)CC(=O)N1CC2(CCCC2)c2c(F)cccc21,-1.21
3,Cn1nnc2cc(C(=O)NS(=O)(=O)Cc3ccc(F)cc3)ccc21,-3.7
4,Cc1cc(C(=O)Nc2ccc(OCC3CCOCC3)cc2)[nH]n1,-7.04
5,CC(C)N(CC(N)=O)Cc1csc(-c2ncccn2)n1,5.85
6,CC(C(=O)NC1CC1)S(=O)(=O)c1cc2c(cc1Cl)OCCO2 (stereo not given),-13.9
7,c1cc(N2CCSCC2)ccc1CNc1cncc2nnnn12,5.51
8,CCN(Cc1ccccc1)S(=O)(=O)C1CCS(=O)(=O)CC1,5.44
9,CCn1nc(C)cc1C(=O)N1CCOc2cc(C)ccc21,10.5
10,CCc1n[nH]c(C2CN(Cc3csc(COC)n3)CCO2)n1 (stereo not given),0.753
11,CCn1cnnc1CCNC(=O)C(C)(C)c1cccc(Cl)c1,7.76
12,Cc1csc(CNC(=O)NCC(O)c2cccc(Cl)c2)n1 (stereo not given),-14.6
13,COCc1noc(C2(c3ccc(OC)cc3)CCOCC2)n1,-22.3
14,CC(=O)NCCc1ccc(S(=O)(=O)N(CC(C)C)C(C)C)s1,18.8
15,Cc1ccc(N2CCCC3(CCN(C(=O)C4CC4)C3)C2)nn1 (stereo not given),-109
16,CCN(Cc1cn(CC2CCNCC2)nn1)CC1CCCO1 (stereo not given),-1.77
17,O=C1NCC2(CCCN(C(=O)Nc3ccc4occc4c3)CC2)O1 (stereo not given),2.09
18,CCCc1nc(C)cc(NCCc2nnc(N)s2)n1,3.07
19,Cc1nc(C2CCCNC2)cc(N(C)CCc2ccccc2)n1 (stereo not given),-1.36
20,CCn1nc(C)c(CCn2ccnc2-c2cc3n(n2)CCNC3)c1C,5.15
21,Cc1nn(C)c2nc(NCCCN3CCCC(C(N)=O)C3)sc12 (stereo not given),-9.8
22,COc1ccccc1OCCCc1cc(C)nc(N)n1,0.915

row,SMILES,cytotoxicity at 10 µM [%]
1,COC(=O)[C@H]1C[C@@H](O)CCN1S(=O)(=O)c1cc(Cl)ccc1OC,5.1
2,Cc1cc(C)c2[nH]c(C(=O)NCCN3CCNC3=O)c(C)c2c1,2.49
3,CCN1CCC(CC(=O)NCCc2nc(O)cc(O)n2)CC1,-4.76
4,CCc1ccc(CN2CCC(CNC(=O)c3ccc(C)nc3)C2)nc1 (stereo not given),7.78
5,O=C(Cc1ccccc1C(F)(F)F)N1CCC2(CC1)[C@H](O)C[C@@H]2O,-4.87
6,CC(=O)c1cc(CN2CCCC2c2nc3ccc(C)cc3[nH]2)cs1 (stereo not given),3.01
7,COCCc1noc(Cn2c(=O)[nH]c3ccccc32)n1,-2.03
8,CN1C[C@@H](n2cnc(-c3ccccc3)c2-c2nccn2C)C[C@H]1C(=O)O,-0.338
9,Cc1cc2nc(C(C)C)cc(N3CCC(Oc4ncccn4)CC3)n2n1,13.9
10,O=C(c1ccc2sccc2c1)N1CCC(C(=O)O)(n2cccn2)CC1,-2.77
11,Cc1cc(C(=O)N2CCC(C)CC2)ccc1NS(C)(=O)=O,3.09
12,Cc1c(C(=O)NCC2CCN(Cc3c[nH]cn3)C2)[nH]c2ccccc12 (stereo not given),-9.8
13,COCc1nc(CNc2cc(C)nc(N3CCCCC3)n2)no1,9.84
14,CN1CCN(Cc2nnc(C3CCN(CC4CC4)CC3)n2C)CC1,-13.6
15,c1cnc(-c2nc(CN3CCCC(N4CCCC4)C3)cs2)nc1 (stereo not given),-12
16,COc1c(C2CCCN2C(=O)c2ccc3c(c2)OCO3)c(C)nn1C (stereo not given),-13.4
17,Cc1nnc2n1CCN(Cc1nc(-c3ccoc3)no1)C2,-5.86
18,CC(C)c1nc(CNCC2CCCN2c2cccnn2)cs1 (stereo not given),-4.84
19,Cc1occc1C(=O)Nc1cnn(CCN2CCOCC2)c1,-10
20,Cc1cnn(CC2CCCN2C(=O)c2cccc(-n3ccc(C)n3)c2)c1 (stereo not given),-19.2
21,CC(C)(C)c1nc(CN2CCC(c3ccnn3CCO)CC2)no1,-5.22
22,Cc1cccnc1CNC(=O)N(CCCO)C1CCc2ccccc21 (stereo not given),-11.4

row,SMILES,cytotoxicity at 10 µM [%]
1,CN1CCN(C(=O)c2cccc(OCc3cscn3)c2)CC1,-6.18
2,O=C(Cn1c(-c2ccco2)cc2cccnc21)N1CCCC1,-4.04
3,O=C1CCC2(CCC(NC3CCOC3)CC2)N1Cc1ccccc1 (stereo not given),-5.54
4,Cn1cc(C(=O)N[C@@H]2CN(Cc3ccc(F)cc3)[C@@H]3CCCO[C@@H]32)cn1,-1.31
5,CCN(CC)CC1CN(Cc2cccc(C#N)c2)Cc2nccn2C1 (stereo not given),-127
6,CN1CC(=O)N(c2cccc(F)c2)CC12CCN(Cc1ccncc1)C2 (stereo not given),5.69
7,Cc1ccc(N2CC3(COCCN(Cc4nccs4)C3)OCC2=O)s1 (stereo not given),-13.5
8,Cc1ccnc(OC[C@@]23CCO[C@@H]2CCN(C2CCC2)C3)n1,8.01
9,CCc1ccc(CN2CCC3(CC2)C(=O)N(C)CCN3CC2CC2)cc1,5.68
10,Cc1ccc(CN2Cc3c(C(=O)N4CCOCC4)nn(C)c3C2)s1,6.15
11,Cn1cc(CN2CCCC23CCN(C(=O)c2ccccn2)CC3)cn1,-1.94
12,O=C(NCc1ccccn1)[C@]12COC[C@H]1CN(Cc1cccnc1)C2,5.64
13,O=C(c1ccncc1)N1CCC2(CC1)C(=O)Nc1ccccc12,-146
14,O=C(c1cccs1)N1C[C@@H]2OCCN(CC3CCCO3)[C@@H]2C1 (stereo not given in full),-2.24
15,CS(=O)(=O)NC[C@H]1OC[C@@H]2CCN(Cc3ccc(F)cc3)C[C@@H]21,-2.26
16,Cn1cc(CN2CC[C@@H]3[C@@H](CO[C@H]3CNC(=O)c3ccco3)C2)cn1,-142
17,COCCN1CCc2cc(C(=O)O)c(NCC3CC3)nc2CC1,4.21
18,CCN1C(=O)[C@H]2CN(CC(C)C)C[C@H]2C12CCN(C(=O)NC(C)C)CC2,4.89
19,c1ccc(CO[C@H]2CO[C@@]3(CCCN(Cc4cccnc4)C3)C2)nc1,-6.37
20,COC1C[C@@H]2CN(C(=O)c3ccc(C)s3)C[C@@H]2C1 (stereo not given in full),-2
21,CCC=C(C)C(=O)N1CSCC1C(=O)N(C)CCc1ccncc1 (stereo not given),-9.72
22,O=C(c1ccc[nH]1)N1C[C@@H]2CC[C@H]1CN(c1ncccn1)C2,-7.12
